# Test system: Staphylococcus aureus
# Test: Antibacterial activity against Staphylococcus aureus ATTC 25923 after 3 to 4 days by serial plate dilution method
# Assay type: functional
# Conditions: not given
# Method in brief: (§1)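 Serial dilutions in Mueller-Hinton broth in tubes, pH adjusted to 5.0 with phosphate buffer. Inoculated with a standardized bacterial suspension and incubated 16–18 h at 37 °C. MIC is the lowest concentration with no visible growth, tested over 6.25–100 µg/mL. Zones come from an agar well diffusion assay: compounds in DMSO are added to wells in seeded agar, DMSO control, triplicate plates, 37 °C for 3–4 days, inhibition zone diameter in mm.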
row,SMILES,diameter of the inhibition zone (DIZ)
1,COc1ccc2nc(C)cc(-n3cc(CNCCCN(C)C)nn3)c2c1,14 mm
2,COc1ccc2nc(C)cc(-n3cc(CNC4CCCCC4)nn3)c2c1,<10 mm
3,COc1ccc2nc(C)cc(-n3cc(CN4CCOCC4)nn3)c2c1,16 mm
4,COc1ccc2nc(C)cc(-n3cc(CN(C)C4CCCCC4)nn3)c2c1,<10 mm
5,COc1ccc2nc(C)cc(-n3cc(CN4CCN(c5ccccc5)CC4)nn3)c2c1,10 mm

# Same assay, conditions: Staphylococcus aureus, ATTC 25923
row,SMILES,MIC
1,COc1ccc2nc(C)cc(-n3cc(CNCCCN(C)C)nn3)c2c1,6.25 µg/mL
2,COc1ccc2nc(C)cc(-n3cc(CNC4CCCCC4)nn3)c2c1,25 µg/mL
3,COc1ccc2nc(C)cc(-n3cc(CN4CCOCC4)nn3)c2c1,6.25 µg/mL
4,COc1ccc2nc(C)cc(-n3cc(CN(C)C4CCCCC4)nn3)c2c1,50 µg/mL
5,COc1ccc2nc(C)cc(-n3cc(CN4CCN(c5ccccc5)CC4)nn3)c2c1,6.25 µg/mL

# Test system: Escherichia coli
# Test: Antibacterial activity against Escherichia coli ATTC 25922 after 3 to 4 days by serial plate dilution method
# Assay type: functional
# Conditions: not given
# Method in brief: as §1
row,SMILES,diameter of the inhibition zone (DIZ)
1,COc1ccc2nc(C)cc(-n3cc(CNCCCN(C)C)nn3)c2c1,10 mm
2,COc1ccc2nc(C)cc(-n3cc(CNC4CCCCC4)nn3)c2c1,10 mm
3,COc1ccc2nc(C)cc(-n3cc(CN4CCOCC4)nn3)c2c1,16 mm
4,COc1ccc2nc(C)cc(-n3cc(CN(C)C4CCCCC4)nn3)c2c1,<10 mm
5,COc1ccc2nc(C)cc(-n3cc(CN4CCN(c5ccccc5)CC4)nn3)c2c1,12 mm

# Same assay, conditions: Escherichia coli, ATTC 25922
row,SMILES,MIC
1,COc1ccc2nc(C)cc(-n3cc(CNCCCN(C)C)nn3)c2c1,6.25 µg/mL
2,COc1ccc2nc(C)cc(-n3cc(CNC4CCCCC4)nn3)c2c1,12.5 µg/mL
3,COc1ccc2nc(C)cc(-n3cc(CN4CCOCC4)nn3)c2c1,6.25 µg/mL
4,COc1ccc2nc(C)cc(-n3cc(CN(C)C4CCCCC4)nn3)c2c1,50 µg/mL
5,COc1ccc2nc(C)cc(-n3cc(CN4CCN(c5ccccc5)CC4)nn3)c2c1,12.5 µg/mL

# Test system: Pseudomonas aeruginosa
# Test: Antibacterial activity against Pseudomonas aeruginosa ATCC 27853 after 3 to 4 days by serial plate dilution method
# Assay type: functional
# Conditions: not given
# Method in brief: as §1
row,SMILES,diameter of the inhibition zone (DIZ)
1,COc1ccc2nc(C)cc(-n3cc(CNCCCN(C)C)nn3)c2c1,12 mm
2,COc1ccc2nc(C)cc(-n3cc(CNC4CCCCC4)nn3)c2c1,11 mm
3,COc1ccc2nc(C)cc(-n3cc(CN4CCOCC4)nn3)c2c1,14 mm
4,COc1ccc2nc(C)cc(-n3cc(CN(C)C4CCCCC4)nn3)c2c1,<10 mm
5,COc1ccc2nc(C)cc(-n3cc(CN4CCN(c5ccccc5)CC4)nn3)c2c1,12 mm

# Same assay, conditions: Pseudomonas aeruginosa, ATCC 27853
row,SMILES,MIC
1,COc1ccc2nc(C)cc(-n3cc(CNCCCN(C)C)nn3)c2c1,6.25 µg/mL
2,COc1ccc2nc(C)cc(-n3cc(CNC4CCCCC4)nn3)c2c1,12.5 µg/mL
3,COc1ccc2nc(C)cc(-n3cc(CN4CCOCC4)nn3)c2c1,6.25 µg/mL
4,COc1ccc2nc(C)cc(-n3cc(CN(C)C4CCCCC4)nn3)c2c1,50 µg/mL
5,COc1ccc2nc(C)cc(-n3cc(CN4CCN(c5ccccc5)CC4)nn3)c2c1,12.5 µg/mL

# Test system: Klebsiella pneumoniae
# Test: Antibacterial activity against recultured Klebsiella pneumoniae after 3 to 4 days by serial plate dilution method
# Assay type: functional
# Conditions: not given
# Method in brief: as §1
row,SMILES,diameter of the inhibition zone (DIZ)
1,COc1ccc2nc(C)cc(-n3cc(CNCCCN(C)C)nn3)c2c1,12 mm
2,COc1ccc2nc(C)cc(-n3cc(CNC4CCCCC4)nn3)c2c1,10 mm
3,COc1ccc2nc(C)cc(-n3cc(CN4CCOCC4)nn3)c2c1,14 mm
4,COc1ccc2nc(C)cc(-n3cc(CN(C)C4CCCCC4)nn3)c2c1,<10 mm
5,COc1ccc2nc(C)cc(-n3cc(CN4CCN(c5ccccc5)CC4)nn3)c2c1,12 mm

# Same assay, conditions: Klebsiella pneumoniae
row,SMILES,MIC
1,COc1ccc2nc(C)cc(-n3cc(CNCCCN(C)C)nn3)c2c1,6.25 µg/mL
2,COc1ccc2nc(C)cc(-n3cc(CNC4CCCCC4)nn3)c2c1,12.5 µg/mL
3,COc1ccc2nc(C)cc(-n3cc(CN4CCOCC4)nn3)c2c1,6.25 µg/mL
4,COc1ccc2nc(C)cc(-n3cc(CN(C)C4CCCCC4)nn3)c2c1,50 µg/mL
5,COc1ccc2nc(C)cc(-n3cc(CN4CCN(c5ccccc5)CC4)nn3)c2c1,12.5 µg/mL

# Test system: Streptococcus pyogenes
# Test: Antibacterial activity against Streptococcus pyogenes after 3 to 4 days by serial plate dilution method
# Assay type: functional
# Conditions: not given
# Method in brief: as §1
row,SMILES,diameter of the inhibition zone (DIZ)
1,COc1ccc2nc(C)cc(-n3cc(CNCCCN(C)C)nn3)c2c1,14 mm
2,COc1ccc2nc(C)cc(-n3cc(CNC4CCCCC4)nn3)c2c1,12 mm
3,COc1ccc2nc(C)cc(-n3cc(CN4CCOCC4)nn3)c2c1,16 mm
4,COc1ccc2nc(C)cc(-n3cc(CN(C)C4CCCCC4)nn3)c2c1,<10 mm
5,COc1ccc2nc(C)cc(-n3cc(CN4CCN(c5ccccc5)CC4)nn3)c2c1,10 mm

# Same assay, conditions: Streptococcus pyogenes
row,SMILES,MIC
1,COc1ccc2nc(C)cc(-n3cc(CNCCCN(C)C)nn3)c2c1,6.25 µg/mL
2,COc1ccc2nc(C)cc(-n3cc(CNC4CCCCC4)nn3)c2c1,12.5 µg/mL
3,COc1ccc2nc(C)cc(-n3cc(CN4CCOCC4)nn3)c2c1,6.25 µg/mL
4,COc1ccc2nc(C)cc(-n3cc(CN(C)C4CCCCC4)nn3)c2c1,50 µg/mL
5,COc1ccc2nc(C)cc(-n3cc(CN4CCN(c5ccccc5)CC4)nn3)c2c1,12.5 µg/mL

# Test system: Aspergillus flavus
# Test: Antifungal activity against Aspergillus flavus NCIM 524 after 3 to 4 days by serial plate dilution method
# Assay type: functional
# Conditions: not given
# Method in brief: (§2)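 Sabouraud agar made from peptone, glucose and agar in water, pH 5.7. Fungal spores suspended in normal saline and used to lawn the plates, which were dried 1 h at 37 °C. Wells punched and compounds added in DMSO, with a DMSO solvent control. Triplicate plates held at 37 °C for 3–4 days. Read-out is inhibition zone diameter.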
row,SMILES,diameter of the inhibition zone (DIZ)
1,COc1ccc2nc(C)cc(-n3cc(CNCCCN(C)C)nn3)c2c1,14 mm
2,COc1ccc2nc(C)cc(-n3cc(CNC4CCCCC4)nn3)c2c1,12 mm
3,COc1ccc2nc(C)cc(-n3cc(CN4CCOCC4)nn3)c2c1,16 mm
4,COc1ccc2nc(C)cc(-n3cc(CN(C)C4CCCCC4)nn3)c2c1,<10 mm
5,COc1ccc2nc(C)cc(-n3cc(CN4CCN(c5ccccc5)CC4)nn3)c2c1,14 mm

# Same assay, conditions: Aspergillus flavus, NCIM 524
row,SMILES,MIC
1,COc1ccc2nc(C)cc(-n3cc(CNCCCN(C)C)nn3)c2c1,6.25 µg/mL
2,COc1ccc2nc(C)cc(-n3cc(CNC4CCCCC4)nn3)c2c1,12.5 µg/mL
3,COc1ccc2nc(C)cc(-n3cc(CN4CCOCC4)nn3)c2c1,6.25 µg/mL
4,COc1ccc2nc(C)cc(-n3cc(CN(C)C4CCCCC4)nn3)c2c1,50 µg/mL
5,COc1ccc2nc(C)cc(-n3cc(CN4CCN(c5ccccc5)CC4)nn3)c2c1,6.25 µg/mL

# Test system: Aspergillus fumigatus
# Test: Antifungal activity against Aspergillus fumigatus NCIM 902 after 3 to 4 days by serial plate dilution method
# Assay type: functional
# Conditions: not given
# Method in brief: as §2
row,SMILES,diameter of the inhibition zone (DIZ)
1,COc1ccc2nc(C)cc(-n3cc(CNCCCN(C)C)nn3)c2c1,16 mm
2,COc1ccc2nc(C)cc(-n3cc(CNC4CCCCC4)nn3)c2c1,<10 mm
3,COc1ccc2nc(C)cc(-n3cc(CN4CCOCC4)nn3)c2c1,18 mm
4,COc1ccc2nc(C)cc(-n3cc(CN(C)C4CCCCC4)nn3)c2c1,<10 mm
5,COc1ccc2nc(C)cc(-n3cc(CN4CCN(c5ccccc5)CC4)nn3)c2c1,16 mm

# Same assay, conditions: Aspergillus fumigatus, NCIM 902
row,SMILES,MIC
1,COc1ccc2nc(C)cc(-n3cc(CNCCCN(C)C)nn3)c2c1,6.25 µg/mL
2,COc1ccc2nc(C)cc(-n3cc(CNC4CCCCC4)nn3)c2c1,25 µg/mL
3,COc1ccc2nc(C)cc(-n3cc(CN4CCOCC4)nn3)c2c1,6.25 µg/mL
4,COc1ccc2nc(C)cc(-n3cc(CN(C)C4CCCCC4)nn3)c2c1,50 µg/mL
5,COc1ccc2nc(C)cc(-n3cc(CN4CCN(c5ccccc5)CC4)nn3)c2c1,6.25 µg/mL

# Test system: Talaromyces marneffei
# Test: Antifungal activity against recultured Penicillium marneffei after 3 to 4 days by serial plate dilution method
# Assay type: functional
# Conditions: not given
# Method in brief: as §2
row,SMILES,diameter of the inhibition zone (DIZ)
1,COc1ccc2nc(C)cc(-n3cc(CNCCCN(C)C)nn3)c2c1,14 mm
2,COc1ccc2nc(C)cc(-n3cc(CNC4CCCCC4)nn3)c2c1,10 mm
3,COc1ccc2nc(C)cc(-n3cc(CN4CCOCC4)nn3)c2c1,12 mm
4,COc1ccc2nc(C)cc(-n3cc(CN(C)C4CCCCC4)nn3)c2c1,<10 mm
5,COc1ccc2nc(C)cc(-n3cc(CN4CCN(c5ccccc5)CC4)nn3)c2c1,16 mm

# Same assay, conditions: Talaromyces marneffei
row,SMILES,MIC
1,COc1ccc2nc(C)cc(-n3cc(CNCCCN(C)C)nn3)c2c1,6.25 µg/mL
2,COc1ccc2nc(C)cc(-n3cc(CNC4CCCCC4)nn3)c2c1,12.5 µg/mL
3,COc1ccc2nc(C)cc(-n3cc(CN4CCOCC4)nn3)c2c1,6.25 µg/mL
4,COc1ccc2nc(C)cc(-n3cc(CN(C)C4CCCCC4)nn3)c2c1,50 µg/mL
5,COc1ccc2nc(C)cc(-n3cc(CN4CCN(c5ccccc5)CC4)nn3)c2c1,6.25 µg/mL

# Test system: Trichophyton mentagrophytes
# Test: Antifungal activity against recultured Trichophyton mentagrophytes after 3 to 4 days by serial plate dilution method
# Assay type: functional
# Conditions: not given
# Method in brief: as §2
row,SMILES,diameter of the inhibition zone (DIZ)
1,COc1ccc2nc(C)cc(-n3cc(CNCCCN(C)C)nn3)c2c1,12 mm
2,COc1ccc2nc(C)cc(-n3cc(CNC4CCCCC4)nn3)c2c1,<10 mm
3,COc1ccc2nc(C)cc(-n3cc(CN4CCOCC4)nn3)c2c1,12 mm
4,COc1ccc2nc(C)cc(-n3cc(CN(C)C4CCCCC4)nn3)c2c1,<10 mm
5,COc1ccc2nc(C)cc(-n3cc(CN4CCN(c5ccccc5)CC4)nn3)c2c1,16 mm

# Same assay, conditions: Trichophyton mentagrophytes
row,SMILES,MIC
1,COc1ccc2nc(C)cc(-n3cc(CNCCCN(C)C)nn3)c2c1,6.25 µg/mL
2,COc1ccc2nc(C)cc(-n3cc(CNC4CCCCC4)nn3)c2c1,25 µg/mL
3,COc1ccc2nc(C)cc(-n3cc(CN4CCOCC4)nn3)c2c1,6.25 µg/mL
4,COc1ccc2nc(C)cc(-n3cc(CN(C)C4CCCCC4)nn3)c2c1,50 µg/mL
5,COc1ccc2nc(C)cc(-n3cc(CN4CCN(c5ccccc5)CC4)nn3)c2c1,6.25 µg/mL

# Test system: Candida albicans
# Test: Antifungal activity against Candida albicans after 3 to 4 days by serial plate dilution method
# Assay type: functional
# Conditions: not given
# Method in brief: as §2
row,SMILES,diameter of the inhibition zone (DIZ)
1,COc1ccc2nc(C)cc(-n3cc(CNCCCN(C)C)nn3)c2c1,14 mm
2,COc1ccc2nc(C)cc(-n3cc(CNC4CCCCC4)nn3)c2c1,11 mm
3,COc1ccc2nc(C)cc(-n3cc(CN4CCOCC4)nn3)c2c1,14 mm
4,COc1ccc2nc(C)cc(-n3cc(CN(C)C4CCCCC4)nn3)c2c1,<10 mm
5,COc1ccc2nc(C)cc(-n3cc(CN4CCN(c5ccccc5)CC4)nn3)c2c1,12 mm

# Same assay, conditions: Candida albicans
row,SMILES,MIC
1,COc1ccc2nc(C)cc(-n3cc(CNCCCN(C)C)nn3)c2c1,6.25 µg/mL
2,COc1ccc2nc(C)cc(-n3cc(CNC4CCCCC4)nn3)c2c1,12.5 µg/mL
3,COc1ccc2nc(C)cc(-n3cc(CN4CCOCC4)nn3)c2c1,6.25 µg/mL
4,COc1ccc2nc(C)cc(-n3cc(CN(C)C4CCCCC4)nn3)c2c1,50 µg/mL
5,COc1ccc2nc(C)cc(-n3cc(CN4CCN(c5ccccc5)CC4)nn3)c2c1,6.25 µg/mL
